We go through 27 compounds from ChEMBL document CHEMBL4261495, “Antitrypanosomal and antileishmanial activity of prenyl-1,2,3-triazoles” (Medchemcomm, 2017).

Data set [1] has as its target Sterol 14-alpha demethylase (Trypanosoma cruzi (strain CL Brener)) (UniProt Q7Z1V1). Kind of data set: Inhibition of Trypanosoma cruzi CYP51 assessed as residual enzyme activity at 100 uM using [3H]-MDL as substrate pretreated for 10 mins followed by NADPH addition by RP-HPLC analysis relative to control. An outline of the steps:
(§1)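 TcCYP51 was reconstituted with T. brucei CPR and DLPC (1:2:50 molar), preincubated 10 min at room temperature. The reaction held 1 µM enzyme and 50 µM [3H]-labelled/unlabelled 24-methylenedihydrolanosterol in 20 mM MOPS pH 7.4, 50 mM KCl, 5 mM MgCl2, 10% glycerol, isocitrate dehydrogenase and 25 mM isocitrate. Inhibitor (1-100 µM) was preincubated 5 min at 37 °C, then 5 µM NADPH started the reaction. Products were detected by radioactivity.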

In data set [2] the test system is Trypanosoma cruzi. Kind of data set: Antitrypanosomal activity against Trypanosoma cruzi strain CL Brener epimastigotes measured after 72 hrs by Neubauer chamber based cell counting method. Type of data set: functional, organism-based. In a few lines:
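CL-Brener epimastigotes were grown in BHT medium at 28 °C and seeded at 3-4 × 10^6 parasites/mL. Compound was added in DMSO (1% final) at 5-100 µg/mL, with benznidazole as positive control. After 72 h, parasites were counted in a Neubauer chamber and inhibition was taken relative to untreated growth. IC50 came from the inhibition-concentration plot. Triplicates were run; values average three independent experiments.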

Data set [3] can be described thus: Octanol/water partition coefficient, log P of the compound. Type of data set: physicochemical.
Data set [4] has as its system Leishmania donovani. Kind of data set: Antileishmanial activity against Leishmania donovani S1 promastigotes after 72 hrs by alamar blue assay. It is filed as functional, organism-based. Particulars: S1, 72 h. An outline of the steps:
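Leishmania donovani strain S1 promastigotes at 2×10^6 cells/mL were exposed to final concentrations of 40, 8 and 1.6 µg/mL. Plates were incubated 72 h at 26 °C, and growth was read by Alamar blue. Pentamidine and amphotericin B served as standards.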

Data set [5] relates to Vero. Kind of data set: Cytotoxicity against African green monkey Vero cells at 20 uM after 2 days by neutral red uptake assay. It is filed as cell-based. Particulars: chlorocebus sabaeus, 48 h.
Data set [6] deals with Sterol 14-alpha demethylase (Trypanosoma cruzi (strain CL Brener)) (UniProt Q7Z1V1). The data set can be described thus: Inhibition of Trypanosoma cruzi CYP51 assessed as residual enzyme activity at 100 uM using [3H]-MDL as substrate pretreated for 5 mins followed by NADPH addition by RP-HPLC analysis relative to control. An outline of the steps: as §1
Sequence of Sterol 14-alpha demethylase (Trypanosoma cruzi (strain CL Brener)) (Q7Z1V1 whole entry, looked up): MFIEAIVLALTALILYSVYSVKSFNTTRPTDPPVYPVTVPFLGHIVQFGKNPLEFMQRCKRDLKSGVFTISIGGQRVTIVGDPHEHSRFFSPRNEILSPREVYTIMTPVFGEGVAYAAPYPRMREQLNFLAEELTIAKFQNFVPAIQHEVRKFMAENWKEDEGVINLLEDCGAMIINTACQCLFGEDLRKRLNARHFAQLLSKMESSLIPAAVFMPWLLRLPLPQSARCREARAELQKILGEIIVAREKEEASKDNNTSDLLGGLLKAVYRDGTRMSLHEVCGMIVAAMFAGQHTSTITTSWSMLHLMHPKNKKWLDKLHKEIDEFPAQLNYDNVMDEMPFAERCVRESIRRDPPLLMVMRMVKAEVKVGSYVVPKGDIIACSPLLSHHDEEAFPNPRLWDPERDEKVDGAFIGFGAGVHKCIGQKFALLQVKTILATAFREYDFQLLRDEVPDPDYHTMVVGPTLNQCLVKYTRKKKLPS
The target in data set [7] is Sterol 14-alpha demethylase (Trypanosoma cruzi (strain CL Brener), UniProt Q7Z1V1). Kind of data set: Binding affinity to Trypanosoma cruzi CYP51 by spectrophotometric method. An outline of the steps: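 Spectral titration used 2 µM TcCYP51 in buffer A at 24 °C, scanned over 350-500 nm in tandem cuvettes. Ligand was added stepwise from 1 or 10 mM DMSO stocks until the spectral response peaked, with DMSO added to the reference cuvette. Apparent Kd came from fitting absorbance change against free ligand concentration to a rectangular hyperbola.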
Sequence of Sterol 14-alpha demethylase (Q7Z1V1 whole entry): as the sequence (Q7Z1V1 whole entry, looked up) above

A value given as a limit tells only on which side of the number the result lay.

As to `COC(=O)c1cn(C/C=C(/C)CC/C=C(\C)CCC=C(C)C)nn1`, the Activity in data set [1] is 59%; in data set [5] it was “Non-Toxic”; in data set [6], 26%. Moreover, the IC50 in data set [2] is 15 µM; in data set [4], 11 µM. The compound further gave a logP in data set [3] of 5.25.
For the compound `CCCCCCCCc1cn(CC=C(C)C)nn1`, the IC50 in data set [2] was 27 µM; in data set [4], more than 100 µM. In data set [3], this compound registered a log partition coefficient (logP) of 4.92. In addition, the Activity entry in data set [5] is reported as “Non-Toxic”.
`O=C(Cn1ccnc1[N+](=O)[O-])NCc1ccccc1` [BENZNIDAZOLE]: in data set [3], the logP was 0.78.
With `CCCc1cn(C/C=C(\C)CCC=C(C)C)nn1`, the IC50 in data set [2] is 31 µM; in data set [4], 72 µM. Also, the logP in data set [3] came out at 4.5. In addition, in data set [5], the Activity result was “Non-Toxic”.
With `CCCc1cn(C/C=C(/C)CC/C=C(\C)CCC=C(C)C)nn1`, the Activity was 49% in data set [1], “Non-Toxic” in data set [5] and 14% in data set [6]. The figures for the concentration for half-maximal inhibition (IC50) in data set [2] and in data set [4] were 17 µM and 33 µM, respectively. The logP in data set [3] is 6.5.
Consider `CC(C)=CCC/C(C)=C/CC/C(C)=C/Cn1cc(-c2ccccc2)nn1`, for which the figures for the IC50 in data set [2] and in data set [4] were 34 µM and 48 µM, respectively. Besides, in data set [3], the logP worked out at 6.95. The Activity result in data set [5] is given as “Non-Toxic”.
`CC(C)=CCC/C(C)=C/Cn1cc(-c2ccccc2)nn1`: the figures for the IC50 in data set [2] and in data set [4] were 39 µM and 49 µM, respectively. Further, in data set [3], the logP came to 4.91. In data set [5], the Activity result is recorded as “Non-Toxic”.
For `CC(C)=CCC/C(C)=C/CC/C(C)=C\Cn1cc(-c2ccccc2)nn1`, the IC50 came to 32 µM in data set [2] and 49 µM in data set [4]. In data set [3], this compound displayed a logP of 6.95. In addition, in data set [5], the Activity result was “Non-Toxic”.
Turning to `CCCCCc1cn(C/C=C(\C)CC/C=C(\C)CCC=C(C)C)nn1`, the results for the Activity in data set [1], in data set [5] and in data set [6] were 33%, “Non-Toxic” and 9%, respectively. Also, the figures for the IC50 in data set [2] and in data set [4] were 29 µM and 44 µM, respectively. The compound further gave a logP in data set [3] of 7.5.
Regarding `CCCCCCCCc1cn(C/C=C(\C)CC/C=C(\C)CCC=C(C)C)nn1`, the values for the half-inhibitory concentration (IC50) in data set [2] and in data set [4] were more than 100 µM and 36 µM, respectively. In addition, the logP in data set [3] was determined as 8.76. Also, in data set [5], the Activity result is given as “Non-Toxic”.
On to `CCCc1cn(C/C=C(\C)CC/C=C(\C)CCC=C(C)C)nn1`, for which the values for the Activity in data set [1], in data set [5] and in data set [6] were 56%, “Non-Toxic” and 27%, respectively. The IC50 in data set [2] amounted to 18 µM; in data set [4], 51 µM. The compound further had a logP in data set [3] of 6.5.
With `CCCCCCCCc1cn(C/C=C(/C)CCC=C(C)C)nn1`, the IC50 in data set [2] was 34 µM; in data set [4] it was 16 µM. In data set [3], this compound showed a logP of 6.92. The Activity result in data set [5] is reported as “Non-Toxic”.
For the compound `CCCCCCCCc1cn(C/C=C(/C)CC/C=C(\C)CCC=C(C)C)nn1`, the IC50 in data set [2] is more than 100 µM; in data set [4] it was 52 µM. Besides, the logP in data set [3] is 8.76. Also, the Activity result in data set [5] is reported as “Non-Toxic”.
In the case of `COC(=O)c1cn(C/C=C(\C)CCC=C(C)C)nn1`, the IC50 in data set [2] is 87 µM; in data set [4], more than 100 µM. The compound also gave a logP in data set [3] of 3.2. In addition, the Activity result in data set [5] is “Non-Toxic”.
In data set [7], `CCCCCc1cn(C/C=C(/C)CC/C=C(\C)CCC=C(C)C)nn1` showed a Kd of 7.6 µM. Further, the Activity was 39% in data set [1], “Non-Toxic” in data set [5] and 7% in data set [6]. For the same compound, the IC50 in data set [2] was found to be 18 µM; in data set [4], 11 µM. In addition, in data set [3], the logP was found to be 7.5.
For the compound `CCCCCc1cn(C/C=C(/C)CCC=C(C)C)nn1`, the IC50 stood at 36 µM in data set [2] and 40 µM in data set [4]. The same compound returned a logP in data set [3] of 5.45. Besides, the Activity entry in data set [5] is recorded as “Non-Toxic”.
With `CCCCCc1cn(CC=C(C)C)nn1`, the IC50 in data set [2] and in data set [4] was more than 100 µM throughout. This compound also came in with a logP in data set [3] of 3.46. In addition, the Activity entry in data set [5] is given as “Non-Toxic”.
On to `COC(=O)c1cn(C/C=C(/C)CCC=C(C)C)nn1`, for which the IC50 in data set [2] was 87 µM; in data set [4], more than 100 µM. The compound further showed a logP in data set [3] of 3.2. Further, the Activity entry in data set [5] was “Non-Toxic”.
In data set [3], `N=C(N)c1ccc(OCCCCCOc2ccc(C(=N)N)cc2)cc1` [PENTAMIDINE] returned a logP of 1.49.
Take `CCCCCc1cn(C/C=C(\C)CCC=C(C)C)nn1`: the IC50 was 51 µM in data set [2] and 94 µM in data set [4]. The compound further gave a logP in data set [3] of 5.45. Also, the Activity result in data set [5] is “Non-Toxic”.
Consider `CCCc1cn(C/C=C(/C)CCC=C(C)C)nn1`, for which the IC50 in data set [2] and in data set [4] was 44 µM throughout. Further, the logP in data set [3] was 4.05. In addition, the Activity entry in data set [5] is reported as “Non-Toxic”.
As to `CCCCCCCCc1cn(C/C=C(\C)CCC=C(C)C)nn1`, the IC50 in data set [2] came out at 27 µM; in data set [4], 57 µM. This compound displayed a logP in data set [3] of 6.92. In data set [5], the Activity entry was “Non-Toxic”.
In the case of `COC(=O)c1cn(C/C=C(\C)CC/C=C(\C)CCC=C(C)C)nn1`, the Activity in data set [1] is 63%; in data set [5], “Non-Toxic”; in data set [6], 35%. The IC50 came out at 9 µM in data set [2] and 31 µM in data set [4]. The same compound displayed a logP in data set [3] of 5.25.
As to `CC(C)=CCC/C(C)=C\Cn1cc(-c2ccccc2)nn1`, the IC50 came out at 39 µM in data set [2] and 49 µM in data set [4]. Further, the logP in data set [3] is 4.91. Also, the Activity entry in data set [5] was “Non-Toxic”.
In the case of `CC(C)=CCn1cc(-c2ccccc2)nn1`, the IC50 in data set [2] and in data set [4] was more than 100 µM throughout. The compound also yielded a logP in data set [3] of 2.82. Also, in data set [5], the Activity result is reported as “Non-Toxic”.
On to `COC(=O)c1cn(CC=C(C)C)nn1`, for which the IC50 in data set [2] and in data set [4] was more than 100 µM each time. The same compound showed a logP in data set [3] of 1.3. In addition, in data set [5], the Activity result is “Non-Toxic”.
Consider `CCCc1cn(CC=C(C)C)nn1`, for which the IC50 in data set [2] and in data set [4] was more than 100 µM throughout. The logP in data set [3] was found to be 2.47. In data set [5], the Activity entry was “Non-Toxic”.
